Laboratory results: ChEMBL document CHEMBL1142303, “Imidazo[2,1-b]thiazole system: a scaffold endowing dihydropyridines with selective cardiodepressant activity” (J Med Chem, 2008)
pEC50, pIC50: −log10 of the molar value. The source made the active and inactive calls. The rule behind the calls is not given here.

Key:
[1] = Inotropic activity at L type calcium channel in guinea pig left atrium assessed as decrease in tension; format: tissue-based; details: Cavia porcellus, Cardiac atrium
How it was run: (§1)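 Guinea-pig atria: left atrium driven at 1 Hz for inotropy, spontaneously beating right atrium for chronotropy. Increasing cumulative doses, readout is percent decrease. EC50 (inotropic) and EC30 (chronotropic) by Litchfield–Wilcoxon probit analysis on log concentration–response curves, n = 6–7. Not calculated when the maximum effect was below 50%.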

[2] = organism: Cavia porcellus; assay: Chronotropic activity at L type calcium channel in guinea pig right atrium assessed as decrease in spontaneous beating; format: tissue-based; details: Cardiac atrium; how it was run: as §1
[3] = organism: Cavia porcellus; assay: Activity at L type calcium channel in K+ depolarized guinea pig aortic strip assessed as inhibition of calcium induced contraction at 100 uM; format: tissue-based; design: scale not given: the % may be the effect or the level left; details: Aorta
How it was run: (§2)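 Guinea-pig aortic strips depolarized with 80 mM K+. Drugs added cumulatively. Readout is percent inhibition of calcium-induced contraction, n = 5–6. Control versus treated values tested at each concentration by Student's t-test, P < 0.05.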

[4] = organism: Cavia porcellus; assay: Chronotropic activity at L type calcium channel in guinea pig right atrium assessed as decrease in spontaneous beating at 5 uM relative to control; format: tissue-based; design: scale not given: the % may be the effect or the level left; details: Cardiac atrium
[5] = organism: Cavia porcellus; assay: Inotropic activity at L type calcium channel in guinea pig left atrium assessed as decrease in tension at 50 uM relative to control; format: tissue-based; design: scale not given: the % may be the effect or the level left; details: Cardiac atrium
[6] = organism: Cavia porcellus; assay: Inotropic activity at L type calcium channel in guinea pig left atrium assessed as decrease in tension at 100 uM relative to control; format: tissue-based; design: scale not given: the % may be the effect or the level left; details: Cardiac atrium
[7] = organism: Cavia porcellus; assay: Chronotropic activity at L type calcium channel in guinea pig right atrium assessed as decrease in spontaneous beating at 100 uM relative to control; format: tissue-based; design: scale not given: the % may be the effect or the level left; details: Cardiac atrium
[8] = organism: Cavia porcellus; assay: Chronotropic activity at L type calcium channel in guinea pig right atrium assessed as decrease in spontaneous beating at 10 uM relative to control; format: tissue-based; design: scale not given: the % may be the effect or the level left; details: Cardiac atrium
[9] = organism: Cavia porcellus; assay: Inotropic activity at L type calcium channel in guinea pig left atrium assessed as decrease in tension at 5 uM relative to control; format: tissue-based; design: scale not given: the % may be the effect or the level left; details: Cardiac atrium
[10] = organism: Cavia porcellus; assay: Activity at L type calcium channel in K+ depolarized guinea pig aortic strip assessed as inhibition of calcium induced contraction at 10 uM; format: tissue-based; design: scale not given: the % may be the effect or the level left; details: Aorta; how it was run: as §2
[11] = organism: Cavia porcellus; assay: Activity at L type calcium channel in K+ depolarized guinea pig longitudinal smooth muscle assessed as inhibition of calcium induced contraction at 0.5 uM; design: scale not given: the % may be the effect or the level left
[12] = Activity at L type calcium channel in K+ depolarized guinea pig longitudinal smooth muscle assessed as inhibition of calcium induced contraction; design: species or system Cavia porcellus
[13] = Displacement of (+)-[5-methyl-3H][…] from L type calcium channel in guinea pig heart ventricles; design: species or system Cavia porcellus
How it was run: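 Guinea-pig ventricular membranes incubated with 0.5 nM (+)-[5-methyl-3H]PN200-110 and test compounds at 0.1–50 µM in a competitive radioligand assay. Ki and IC50 reported as mean ± S.E.M. Student's t-test, significance P < 0.001.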

[14] = (§3) Displacement of (+)-[5-methyl-3H][…] from L type calcium channel Cav1.2b in rabbit expressed in HEK293 cells; format: cell-based, Oryctolagus cuniculus
How it was run: (§4)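 Intact HEK-293 cells transfected with rabbit Cav1.2a (α1C-a) or Cav1.2b (α1C-b) plasmid, labelled with (+)-[5-methyl-3H]PN200-110. Nonspecific binding about 10–20% of total. IC50 is mean ± S.E.M. of three independent experiments.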

[15] = Displacement of (+)-[5-methyl-3H][…] from L type calcium channel Cav1.2a in rabbit expressed in HEK293 cells; format: cell-based, Oryctolagus cuniculus; how it was run: as §4
[16] = organism: Cavia porcellus; assay: Activity at L type calcium channel in K+ depolarized guinea pig aortic strip assessed as inhibition of calcium induced contraction at 5 uM; format: tissue-based; design: scale not given: the % may be the effect or the level left; details: Aorta; how it was run: as §2
[17] = organism: Cavia porcellus; assay: Chronotropic activity at L type calcium channel in guinea pig right atrium assessed as decrease in spontaneous beating at 50 uM relative to control; format: tissue-based; design: scale not given: the % may be the effect or the level left; details: Cardiac atrium
[18] = organism: Cavia porcellus; assay: Activity at L type calcium channel in K+ depolarized guinea pig longitudinal smooth muscle assessed as inhibition of calcium induced contraction at 5 uM; design: scale not given: the % may be the effect or the level left
[19] = organism: Cavia porcellus; assay: Inotropic activity at L type calcium channel in guinea pig left atrium assessed as decrease in tension at 1 uM relative to control; format: tissue-based; design: scale not given: the % may be the effect or the level left; details: Cardiac atrium
[20] = organism: Cavia porcellus; assay: Activity at L type calcium channel in K+ depolarized guinea pig longitudinal smooth muscle assessed as inhibition of calcium induced contraction at 10 uM; design: scale not given: the % may be the effect or the level left
[21] = organism: Cavia porcellus; assay: Activity at L type calcium channel in K+ depolarized guinea pig aortic strip assessed as inhibition of calcium induced contraction at 50 uM; format: tissue-based; design: scale not given: the % may be the effect or the level left; details: Aorta; how it was run: as §2
[22] = organism: Cavia porcellus; assay: Activity at L type calcium channel in K+ depolarized guinea pig longitudinal smooth muscle assessed as inhibition of calcium induced contraction at 0.1 uM; design: scale not given: the % may be the effect or the level left
[23] = organism: Cavia porcellus; assay: Activity at L type calcium channel in K+ depolarized guinea pig longitudinal smooth muscle assessed as inhibition of calcium induced contraction at 1 uM; design: scale not given: the % may be the effect or the level left
[24] = tested on: HEK293; assay: as §3; format: cell-based; details: Oryctolagus cuniculus; how it was run: as §4
[25] = organism: Cavia porcellus; assay: Inotropic activity at L type calcium channel in guinea pig left atrium assessed as decrease in tension at 10 uM relative to control; format: tissue-based; design: scale not given: the % may be the effect or the level left; details: Cardiac atrium
[26] = organism: Cavia porcellus; assay: Inotropic activity at L type calcium channel in guinea pig left atrium assessed as decrease in tension at 0.5 uM relative to control; format: tissue-based; design: scale not given: the % may be the effect or the level left; details: Cardiac atrium
[27] = organism: Cavia porcellus; assay: Activity at L type calcium channel in K+ depolarized guinea pig longitudinal smooth muscle assessed as inhibition of calcium induced contraction at 100 uM; design: scale not given: the % may be the effect or the level left

Structure (SMILES)	pEC50 [1]	pIC50 [12]	EC30 [2] [nM]	Activity [3] [%]	Activity [5] [%]	Activity [8] [%]	Activity [21] [%]	also measured
COC(=O)C1=C(C)NC(C)=C(C(=O)OC)C1c1c(Cl)nc2sc(C)c(C)n12	7.09							Activity [4]: 29%; Activity [9]: 73%; Activity [10]: 29%
COC(=O)C1=C(C)NC(C)=C(C(=O)OC)C1c1c(-c2cc(OC)ccc2OC)nc2sc(C)cn12	5.84		1360	15	78	58		
COC(=O)C1=C(C)NC(C)=C(C(=O)OC)C1c1c(-c2ccccc2)nc2scc(C)n12	6.08		640				30	Activity [6]: 59%; Activity [4]: 88%
COC(=O)C1=C(C)NC(C)=C(C(=O)OC)C1c1c(-c2c(OC)ccc(OC)c2[N+](=O)[O-])nc2sc(C)cn12	7.03			27				Activity [7]: 47%; Activity [9]: 71%
COC(=O)C1=C(C)NC(C)=C(C(=O)OC)C1c1c(-c2ccccc2)nc2sc(C)c(C)n12	6.23		330	12				Activity [6]: 76%; Activity [4]: 94%
COC(=O)C1=C(C)NC(C)=C(C(=O)OC)C1c1c(Cl)nc2scc(C)n12	6.99					39	47	Activity [19]: 79%
COC(=O)C1=C(C)NC(C)=C(C(=O)OC)C1c1c(-c2cc(OC)c(OC)c(OC)c2)nc2sccn12		6.26		44				Activity [19]: 42%; Activity [4]: 25%; Activity [23]: 64%
COC(=O)C1=C(C)NC(C)=C(C(=O)OC)C1c1c(-c2cc(OC)c([N+](=O)[O-])cc2OC)nc2sc(C)cn12	7.59	6.62	2110	32		87		Log Ki [13]: < -5; Activity [24]: inactive; Activity [23]: 94%; Activity [9]: 75%
COC(=O)C1=C(C)NC(C)=C(C(=O)OC)C1c1c(-c2cc(OC)ccc2OC)nc2sc(Cl)cn12	6.05		360	11				Activity [6]: 55%; Activity [7]: 84%
COC(=O)C1=C(C)NC(C)=C(C(=O)OC)C1c1c(-c2cc(OC)c([N+](=O)[O-])cc2OC)nc2sc(Cl)cn12	6.44		310					Activity [25]: 58%; Activity [4]: 90%; Activity [10]: 19%
CCc1cn2c(C3C(C(=O)OC)=C(C)NC(C)=C3C(=O)OC)c(-c3cc(OC)ccc3OC)nc2s1	5.65		730		72	92	29	
COC(=O)C1=C(C)NC(C)=C(C(=O)OC)C1c1c(C)nc2sc(C)cn12				33				Activity [17]: 38%; Activity [26]: 43%
COC(=O)C1=C(C)NC(C)=C(C(=O)OC)C1c1c(C(F)(F)F)nc2sc(C)cn12						36	28	Activity [19]: 46%
COC(=O)C1=C(C)NC(C)=C(C(=O)OC)C1c1c(Cl)nc2sc(Cl)cn12	6.74				77	37	34	
CCCc1cn2c(C3C(C(=O)OC)=C(C)NC(C)=C3C(=O)OC)c(-c3c(OC)ccc(OC)c3[N+](=O)[O-])nc2s1	7.41	4.89		5	55			Activity [27]: 89%; Activity [4]: 25%
COC(=O)C1=C(C)NC(C)=C(C(=O)OC)C1c1c(-c2c(OC)ccc(OC)c2[N+](=O)[O-])nc2sc(Cl)cn12			11200	32				Activity [19]: 42%; Activity [7]: 64%
COC(=O)C1=C(C)NC(C)=C(C(=O)OC)C1c1c(C)nc2sc(Cl)cn12	6.89				63	30	24	

Further lines, with some results ahead:

pEC50 [1]	pIC50 [12]	Structure (SMILES)	EC30 [2] [nM]	Activity [3] [%]	Activity [5] [%]	Activity [8] [%]	Activity [21] [%]	also measured
6.08		COC(=O)C1=C(C)NC(C)=C(C(=O)OC)C1c1c(-c2cccc(OC(F)(F)F)c2)nc2sccn12	1180	26	86			Activity [4]: 69%
5.71		COC(=O)C1=C(C)NC(C)=C(C(=O)OC)C1c1c(-c2ccccc2OC)nc2sccn12	1990	28				Activity [6]: 54%; Activity [7]: 95%
5.91		COC(=O)C1=C(C)NC(C)=C(C(=O)OC)C1c1c(-c2ccc(OC)cc2OC)nc2sccn12	5880	42	71	55		
	7.26	COC(=O)C1=C(C)NC(C)=C(C(=O)OC)C1c1c(-c2cc(OC)cc(OC)c2)nc2sccn12	860					Activity [11]: 89%; Log Ki [13]: -6.51; Activity [6]: 26%; pIC50 [14]: 8.84; Activity [4]: 90%; pIC50 [15]: 6.58; Activity [16]: 40%
5.87		COC(=O)C1=C(C)NC(C)=C(C(=O)OC)C1c1c(-c2cc(OC)c(OC)cc2[N+](=O)[O-])nc2sccn12	6970	35	91			Activity [17]: 90%
7.12	5.71	COC(=O)C1=C(C)NC(C)=C(C(=O)OC)C1c1c(-c2ccccc2OC(F)(F)F)nc2sccn12		47		47		Log Ki [13]: -6.8; Activity [18]: 81%; Activity [9]: 67%
7.03	5.78	COC(=O)C1=C(C)NC(C)=C(C(=O)OC)C1c1c(-c2ccccc2C(F)(F)F)nc2sccn12		24		25		Activity [19]: 56%; Activity [20]: 92%
5.58		COC(=O)C1=C(C)NC(C)=C(C(=O)OC)C1c1c(-c2ccc(OC)c(OC)c2)nc2sccn12	1440				15	Activity [6]: 61%; Activity [17]: 80%
5.72	7.08	COC(=O)C1=C(C)NC(C)=C(C(=O)OC)C1c1c(-c2cccc(OC)c2)nc2sccn12	550					Activity [6]: 90%; Activity [22]: 51%; Activity [4]: 94%; Activity [10]: 48%
6.36	4.91	COC(=O)C1=C(C)NC(C)=C(C(=O)OC)C1c1c(-c2cc(OC)ccc2OC)nc2sccn12		24	92	31		Activity [20]: 51%
7.27	5.59	COC(=O)C1=C(C)NC(C)=C(C(=O)OC)C1c1c(-c2cc(OC)c([N+](=O)[O-])cc2OC)nc2sccn12	3970			67	35	Activity [20]: 97%; Activity [9]: 54%
6.51		COC(=O)C1=C(C)NC(C)=C(C(=O)OC)C1c1c(-c2cccc(C(F)(F)F)c2)nc2sccn12	1900		89	78	27	
6.44	4.96	COC(=O)C1=C(C)NC(C)=C(C(=O)OC)C1c1c(-c2c(OC)ccc(OC)c2[N+](=O)[O-])nc2sccn12		17				Activity [25]: 71%; Activity [27]: 86%; Activity [7]: 12%
5.71		COC(=O)C1=C(C)NC(C)=C(C(=O)OC)C1c1c(-c2ccccc2)nc2sc(Cl)cn12	2140			87	22	Activity [6]: 58%
